Bioassay records (PubChem)
L major viab: reduces viability of Leishmania major promastigotes; resazurin fluorescence viability; inhibition, % at 10 µM; actives 9% (n = 200,000); AID 1063; in the data active = inhibition above about 50%;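 also: promastigotes grown with compound for 44 hours at 28 °C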
S1P3 antagonist: antagonists of human S1P3 receptor; Q99500; CHO S1P3 NFAT-BLA reporter, FRET fluorescence, antagonist mode; inhibition, % at 4.98 µM; actives 0.27% (n = 170,000); AID 485;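 active = inhibition above the plate cutoff, the mean inhibition of test wells on that plate plus 3 SD, cut at about 28% in these data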;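 also: cells challenged with S1P at its EC80 of 0.8 µM; blue over green emission ratio from cleaved BLA substrate after 4 h stimulation; 0% = S1P-stimulated wells and 100% = unstimulated DMSO-only wells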
MDM2 E3 inh: Mdm2 E3 ligase (human) inhibition; Q00987; cell-based MDM2 ubiquitination luciferase reporter, 2 h; 0 = plate control, 100 = twice control, blank-subtracted; signal enhancement, % at 5 µM; actives 0.11% (n = 210,000);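 active = signal enhancement of 30% or more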;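 also: luminescence tracks abundance of the self-degrading MDM2-luciferase fusion protein; higher signal means inhibition of MDM2 E3 ligase activity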
Target sequence (Q00987 whole entry, looked up, the tested form may be a part): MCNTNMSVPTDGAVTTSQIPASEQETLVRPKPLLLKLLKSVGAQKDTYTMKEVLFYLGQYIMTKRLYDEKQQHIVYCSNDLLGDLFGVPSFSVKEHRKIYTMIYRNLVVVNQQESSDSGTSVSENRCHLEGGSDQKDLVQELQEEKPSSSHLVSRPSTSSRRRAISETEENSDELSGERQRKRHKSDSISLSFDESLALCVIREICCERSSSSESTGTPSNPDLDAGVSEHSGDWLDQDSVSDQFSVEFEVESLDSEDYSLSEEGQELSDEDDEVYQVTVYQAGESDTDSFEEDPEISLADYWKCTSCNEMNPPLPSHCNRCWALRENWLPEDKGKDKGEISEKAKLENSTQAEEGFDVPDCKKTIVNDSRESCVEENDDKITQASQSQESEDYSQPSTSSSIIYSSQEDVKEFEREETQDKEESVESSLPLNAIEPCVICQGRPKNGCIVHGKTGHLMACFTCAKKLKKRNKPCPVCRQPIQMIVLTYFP
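Assay system: stable mammalian line carrying autodegrading MDM2–luciferase fusion reporter; amount: 2000 cells seeded into each well; buffer or medium: DMEM; benchmarks: plate control and blank wells; signal: luciferase luminescence; timing: 2 h compound exposure at 37 °C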
S1P4 ag: activates the human S1P4 receptor. O95977. S1P4-expressing cell line, agonist reporter assay. activation, % at 4.98 µM. actives 0.35% (n = 220,000); in the data active = activation above about 11%;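 also: 0% = DMSO vehicle and 100% = reference agonist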
S1P4 antag: antagonists of human S1P4 receptor | O95977 | S1P4-expressing cells, antagonist mode, reporter read-out | inhibition, % at 4.98 µM | actives 0.26% (n = 220,000); in the data active = inhibition above about 29%;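 also: 0% = wells stimulated with agonist and 100% = vehicle wells without agonist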
* hit, by the source's call. The full list was thinned out, with hits kept by preference.

Screening COc1cc(/C=N/NC(=O)CN2CC(c3ccccc3)CC2=O)ccc1OC(=O)N(C)C (stereo not drawn) returned L major viab -4.6, MDM2 E3 inh -8.8, S1P4 ag -1.8 and S1P4 antag 2.7.
C=CCC1(Nc2ccccc2)CC(C)N(C)CC1C (stereo not drawn) was read as S1P3 antagonist 11.6, MDM2 E3 inh -1.6, S1P4 ag 0.6 and S1P4 antag -6.8.
`CCCC(=O)N(C)C1=Nc2ccc(Cl)cc2C(c2ccccc2)=[N+]([O-])C1` gave S1P3 antagonist -1.1, S1P4 ag -0.5 and S1P4 antag -12.1.
For COC(=O)C(O)(c1ccc(N(C)C(=O)COc2ccccc2)cc1)C(F)(F)F (stereo not drawn) the results were L major viab -5.1, S1P3 antagonist -3.8, MDM2 E3 inh -3.3, S1P4 ag 0.8 and S1P4 antag -18.0.
Screening Oc1cccc2nc3ccccc3nc12 returned S1P3 antagonist 1.5, MDM2 E3 inh -6.0, S1P4 ag 0.2 and S1P4 antag -1.3.
For CCC(C)NC(=O)c1c(N)n(CC2CCCO2)c2nc3ccccc3nc12 (stereo not drawn) the results were L major viab 67.3*, S1P3 antagonist 2.5, MDM2 E3 inh -10.6, S1P4 ag 1.1 and S1P4 antag -8.9.
Screening COc1cc(/C=N/NP(=S)(c2ccccc2)c2ccccc2)ccc1O returned L major viab 80.7*, MDM2 E3 inh -19.2, S1P4 ag 0.4 and S1P4 antag -5.5.
For CC1CN(C)C(C)(C)CC1(O)c1ccccc1 (stereo not drawn) the results were L major viab 57.1*, MDM2 E3 inh -14.2, S1P4 ag -3.9 and S1P4 antag 4.7.
`Cc1cc(Cl)ccc1OCCCC(=O)NCc1cccs1` gave L major viab 59.8*, S1P3 antagonist 4.8, MDM2 E3 inh -7.3, S1P4 ag -1.1 and S1P4 antag -10.8.
Screening COCCNC(=O)c1c(N)n(Cc2ccco2)c2nc3ccccc3nc12 returned L major viab 54.9*, MDM2 E3 inh -17.6, S1P4 ag 1.2 and S1P4 antag -10.1.
For COCCCN=Cc1c(O)[nH]c(=S)[nH]c1=O the results were L major viab -6.6, S1P3 antagonist -25.1, MDM2 E3 inh 0.9, S1P4 ag -0.9 and S1P4 antag 13.3.
Nc1c(C(=O)NCCN2CCOCC2)c2nc3ccccc3nc2n1Cc1ccco1 was read as L major viab 18.4, S1P3 antagonist 2.3, MDM2 E3 inh -11.9, S1P4 ag 0.4 and S1P4 antag 10.5.
For O=C1NC(=O)C(=Cc2ccc(OCC(=O)N3CCOCC3)cc2)C(=O)N1 the results were L major viab 54.1*, S1P3 antagonist -9.4, MDM2 E3 inh -7.1, S1P4 ag -0.5 and S1P4 antag -4.0.
Screening Cc1cc(C)cc(N2C(=O)NC(=O)/C(=C\C=C\c3ccco3)C2=O)c1 returned L major viab 99.2*, S1P3 antagonist 4.6, MDM2 E3 inh 17.4, S1P4 ag 8.8 and S1P4 antag -1.0.
CCc1c(C)nc(N)nc1N1N=C1SC(C(C)=O)C(C)=O was read as L major viab 2.8, S1P3 antagonist -3.4, MDM2 E3 inh -6.9, S1P4 ag 0.1 and S1P4 antag 14.0.
Screening Cc1ccc(N2C(=O)NC(=O)/C(=C/C=C/c3ccco3)C2=O)cc1 returned L major viab 83.0*, S1P3 antagonist 0.0, MDM2 E3 inh -10.9, S1P4 ag -0.7 and S1P4 antag -5.3.
`Cc1ccc(C2(O)CC(C)N(C)CC2C)cc1` (stereo not drawn) gave L major viab 87.7*, S1P3 antagonist -16.7, MDM2 E3 inh -13.4, S1P4 ag 1.1 and S1P4 antag -5.1.
Cc1[nH]n(-c2ccccc2)c(=O)c1C(c1ccc([N+](=O)[O-])cc1)c1c(C)[nH]n(-c2ccccc2)c1=O was read as L major viab 61.8*, S1P3 antagonist -3.0, MDM2 E3 inh -11.3, S1P4 ag 0.1 and S1P4 antag -1.9.
Screening C=CCNC(=O)c1c(N)n(Cc2ccco2)c2nc3ccccc3nc12 returned L major viab 100.2*, MDM2 E3 inh -15.7, S1P4 ag 2.1 and S1P4 antag -19.3.
`Cc1cc(OCCCC(=O)NCc2cccs2)ccc1Cl` gave L major viab 55.9*, S1P3 antagonist -17.1, MDM2 E3 inh 6.7, S1P4 ag 0.5 and S1P4 antag -9.8.
`CC(C)c1ccc(N2C(=O)NC(=O)/C(=C/C=C/c3ccco3)C2=O)cc1` gave L major viab 94.1*, S1P3 antagonist -3.9, MDM2 E3 inh -5.2, S1P4 ag -0.4 and S1P4 antag -2.2.
Screening CCN(CC)C(=O)c1ccc(NC(=O)COc2ccc([N+](=O)[O-])cc2Cl)cc1 returned L major viab 50.1*, S1P3 antagonist -1.7, MDM2 E3 inh -5.5, S1P4 ag -0.3 and S1P4 antag -3.6.
Screening O=C(CCCOc1ccc(Cl)cc1Cl)N1CCC2(CC1)OCCO2 returned L major viab -5.4, S1P3 antagonist -21.7, MDM2 E3 inh -10.0, S1P4 ag -2.6 and S1P4 antag 9.8.
Screening CC12CN3CC(c4ccccc4)(CN(C1)C31CCCCC1)C2=O returned L major viab -5.8, S1P3 antagonist -2.5, MDM2 E3 inh 6.6, S1P4 ag 0.5 and S1P4 antag -20.6.
For CN1CC(C(=O)c2ccccc2)C(C(=O)c2ccccc2)C1 (stereo not drawn) the results were L major viab 3.1, MDM2 E3 inh -9.0, S1P4 ag -1.3 and S1P4 antag -9.5.
For COc1cc(C=C2C(=O)NC(=O)NC2=O)ccc1O the results were S1P3 antagonist 1.2, MDM2 E3 inh -15.9, S1P4 ag 0.8 and S1P4 antag 12.1.
Screening CN(CCOc1ccc(C=C2C(=O)NC(=O)NC2=O)cc1)c1ccccn1 returned L major viab 1.2, S1P3 antagonist 2.7, MDM2 E3 inh -17.6, S1P4 ag -0.9 and S1P4 antag 7.9.
CCOc1ccc(Br)c(C2(O)CC(C)N(C)CC2C)c1 (stereo not drawn) was read as L major viab 83.2*, S1P3 antagonist 5.5, MDM2 E3 inh -13.7, S1P4 ag 2.5 and S1P4 antag -2.7.
Oc1ccc(/C=N/NP(=S)(c2ccccc2)c2ccccc2)cc1 was read as L major viab 89.6*, MDM2 E3 inh -0.6, S1P4 ag 1.5 and S1P4 antag -11.2.
Screening CCC(C)NC(=O)c1c(N)n(Cc2ccc3c(c2)OCO3)c2nc3ccccc3nc12 (stereo not drawn) returned L major viab 65.2*, S1P3 antagonist -76.6, MDM2 E3 inh -1.9, S1P4 ag 4.5 and S1P4 antag -10.4.
CCN(CC)C(=O)c1ccc(NC(=O)CCCSc2ccccc2)cc1 was read as L major viab -9.8, S1P3 antagonist -7.9, MDM2 E3 inh -6.2, S1P4 ag 0.5 and S1P4 antag -9.6.
For O=c1oc2ccccc2c(O)c1[C@H]1c2ccc(O)cc2Oc2c1c(=O)oc1ccccc21 the results were S1P3 antagonist 15.7, MDM2 E3 inh -7.6, S1P4 ag 0.8 and S1P4 antag -20.1.
